Data reported in ChEMBL document CHEMBL5356931, “Medicinal chemistry approaches to target the MNK-eIF4E axis in cancer” (RSC Med Chem, 2023).
Converted amounts (≈) assume the structure as drawn.

Tests used:
[1] = molecular target: MAP kinase-interacting serine/threonine-protein kinase 2 (Homo sapiens, UniProt Q9HBH9); assay: Inhibition of MNK2 (unknown origin)
[2] = Solubility of the compound; type: physicochemical
[3] = molecular target: T1, Tyrosine-protein kinase ABL1 (Homo sapiens, UniProt P00519); assay: Inhibition of ABL1 (unknown origin)
T1 sequence (P00519 whole entry): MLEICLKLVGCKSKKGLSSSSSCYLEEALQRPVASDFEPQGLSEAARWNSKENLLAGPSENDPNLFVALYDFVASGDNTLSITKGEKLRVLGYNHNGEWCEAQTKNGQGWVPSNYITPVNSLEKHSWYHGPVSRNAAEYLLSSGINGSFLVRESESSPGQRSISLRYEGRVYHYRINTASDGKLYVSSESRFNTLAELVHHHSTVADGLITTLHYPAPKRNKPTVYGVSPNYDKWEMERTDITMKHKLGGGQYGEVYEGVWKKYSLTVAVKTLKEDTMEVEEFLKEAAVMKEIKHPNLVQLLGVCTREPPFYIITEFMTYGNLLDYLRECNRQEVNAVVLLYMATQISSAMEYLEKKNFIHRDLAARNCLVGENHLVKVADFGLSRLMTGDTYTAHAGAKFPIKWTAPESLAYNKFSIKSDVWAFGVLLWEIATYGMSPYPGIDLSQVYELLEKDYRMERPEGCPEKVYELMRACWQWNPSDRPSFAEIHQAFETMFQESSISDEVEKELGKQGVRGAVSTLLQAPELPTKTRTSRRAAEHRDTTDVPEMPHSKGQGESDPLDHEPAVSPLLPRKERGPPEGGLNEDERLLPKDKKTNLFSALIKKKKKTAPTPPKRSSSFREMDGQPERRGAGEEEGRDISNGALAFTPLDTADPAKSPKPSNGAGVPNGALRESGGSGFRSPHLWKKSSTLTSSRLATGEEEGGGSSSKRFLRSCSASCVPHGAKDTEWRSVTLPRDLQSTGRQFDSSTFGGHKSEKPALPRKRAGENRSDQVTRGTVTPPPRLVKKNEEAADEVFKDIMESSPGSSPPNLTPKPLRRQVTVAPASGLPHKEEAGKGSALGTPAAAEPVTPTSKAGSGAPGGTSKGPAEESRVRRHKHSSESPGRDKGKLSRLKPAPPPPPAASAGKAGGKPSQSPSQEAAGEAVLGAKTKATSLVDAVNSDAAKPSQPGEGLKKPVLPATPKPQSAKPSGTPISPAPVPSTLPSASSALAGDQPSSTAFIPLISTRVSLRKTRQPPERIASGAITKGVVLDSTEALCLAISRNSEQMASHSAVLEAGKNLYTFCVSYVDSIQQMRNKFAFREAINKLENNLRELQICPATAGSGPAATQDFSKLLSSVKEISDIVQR

[4] = Half life in CD-1 mouse at 5 mg/kg, iv; type: ADME, organism-based, CD1; details: in vivo
[5] = molecular target: Proto-oncogene tyrosine-protein kinase receptor Ret (Homo sapiens, UniProt P07949); assay: Inhibition of RET (unknown origin)
Sequence of Proto-oncogene tyrosine-protein kinase receptor Ret (P07949 whole entry): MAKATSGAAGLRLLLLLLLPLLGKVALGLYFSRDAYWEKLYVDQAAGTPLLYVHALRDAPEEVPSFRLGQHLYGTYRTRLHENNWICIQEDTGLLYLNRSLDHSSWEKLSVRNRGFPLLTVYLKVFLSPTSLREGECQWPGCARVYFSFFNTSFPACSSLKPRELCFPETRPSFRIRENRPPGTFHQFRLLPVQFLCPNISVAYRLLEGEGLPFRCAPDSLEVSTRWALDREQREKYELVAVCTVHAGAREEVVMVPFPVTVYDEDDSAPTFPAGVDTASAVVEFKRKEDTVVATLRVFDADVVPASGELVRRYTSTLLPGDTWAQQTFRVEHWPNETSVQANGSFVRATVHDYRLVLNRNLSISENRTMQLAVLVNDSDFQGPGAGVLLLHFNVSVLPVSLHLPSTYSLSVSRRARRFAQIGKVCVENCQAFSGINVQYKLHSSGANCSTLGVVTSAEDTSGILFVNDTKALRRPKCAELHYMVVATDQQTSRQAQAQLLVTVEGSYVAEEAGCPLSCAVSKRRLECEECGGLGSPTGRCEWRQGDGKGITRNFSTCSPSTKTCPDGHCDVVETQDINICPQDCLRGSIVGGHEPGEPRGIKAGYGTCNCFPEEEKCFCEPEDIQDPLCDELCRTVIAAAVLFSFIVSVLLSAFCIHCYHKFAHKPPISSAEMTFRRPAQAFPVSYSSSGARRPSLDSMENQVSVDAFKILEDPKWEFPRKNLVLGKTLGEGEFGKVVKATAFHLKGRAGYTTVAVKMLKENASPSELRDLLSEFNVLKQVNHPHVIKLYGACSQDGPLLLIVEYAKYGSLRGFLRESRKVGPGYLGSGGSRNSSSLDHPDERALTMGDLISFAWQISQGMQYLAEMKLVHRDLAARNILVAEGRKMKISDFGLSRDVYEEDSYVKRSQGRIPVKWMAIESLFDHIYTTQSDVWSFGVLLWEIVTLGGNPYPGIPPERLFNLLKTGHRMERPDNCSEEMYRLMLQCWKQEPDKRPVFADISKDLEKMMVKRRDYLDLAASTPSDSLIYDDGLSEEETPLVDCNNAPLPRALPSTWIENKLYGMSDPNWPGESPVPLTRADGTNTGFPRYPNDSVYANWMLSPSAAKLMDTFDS

[6] = molecular target: Vascular endothelial growth factor receptor 2 (Homo sapiens, UniProt P35968); assay: Inhibition of VEGFR2 (unknown origin)
Sequence of Vascular endothelial growth factor receptor 2 (P35968 whole entry): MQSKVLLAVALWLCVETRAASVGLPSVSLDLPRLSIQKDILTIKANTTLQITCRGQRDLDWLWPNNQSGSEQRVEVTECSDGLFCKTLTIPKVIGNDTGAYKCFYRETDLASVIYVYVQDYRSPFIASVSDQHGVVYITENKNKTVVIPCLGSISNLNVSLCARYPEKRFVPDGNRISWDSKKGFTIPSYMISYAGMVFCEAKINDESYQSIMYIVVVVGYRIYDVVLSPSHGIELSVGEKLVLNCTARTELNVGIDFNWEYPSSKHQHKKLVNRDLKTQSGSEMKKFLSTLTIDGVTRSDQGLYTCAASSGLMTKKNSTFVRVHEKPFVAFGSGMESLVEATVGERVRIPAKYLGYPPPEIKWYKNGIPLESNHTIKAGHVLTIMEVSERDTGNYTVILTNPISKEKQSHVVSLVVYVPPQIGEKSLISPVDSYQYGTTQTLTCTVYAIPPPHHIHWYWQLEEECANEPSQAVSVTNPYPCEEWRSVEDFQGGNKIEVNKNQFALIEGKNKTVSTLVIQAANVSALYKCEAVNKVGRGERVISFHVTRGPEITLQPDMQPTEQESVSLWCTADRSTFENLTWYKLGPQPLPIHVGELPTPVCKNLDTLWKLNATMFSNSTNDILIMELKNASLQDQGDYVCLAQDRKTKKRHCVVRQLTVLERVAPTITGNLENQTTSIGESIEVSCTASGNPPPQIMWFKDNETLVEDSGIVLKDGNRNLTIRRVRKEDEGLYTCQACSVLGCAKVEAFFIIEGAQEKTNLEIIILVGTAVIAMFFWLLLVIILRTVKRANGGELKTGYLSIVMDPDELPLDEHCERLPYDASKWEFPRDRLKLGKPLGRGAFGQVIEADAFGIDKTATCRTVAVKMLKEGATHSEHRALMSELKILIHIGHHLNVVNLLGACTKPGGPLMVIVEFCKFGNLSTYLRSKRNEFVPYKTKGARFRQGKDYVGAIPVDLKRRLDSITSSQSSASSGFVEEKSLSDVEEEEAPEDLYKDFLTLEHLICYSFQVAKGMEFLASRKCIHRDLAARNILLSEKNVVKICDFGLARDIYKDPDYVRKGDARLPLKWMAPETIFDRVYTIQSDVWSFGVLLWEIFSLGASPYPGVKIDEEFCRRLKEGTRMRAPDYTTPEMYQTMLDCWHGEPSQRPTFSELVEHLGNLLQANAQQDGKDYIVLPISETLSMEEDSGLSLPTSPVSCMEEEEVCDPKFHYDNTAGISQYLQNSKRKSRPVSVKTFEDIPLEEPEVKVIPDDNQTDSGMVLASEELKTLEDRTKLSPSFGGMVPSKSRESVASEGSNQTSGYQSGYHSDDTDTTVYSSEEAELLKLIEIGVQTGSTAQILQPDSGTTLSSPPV

[7] = molecular target: T2, Receptor-type tyrosine-protein kinase FLT3 (Homo sapiens, UniProt P36888); assay: Inhibition of FLT3 (unknown origin)
T2 sequence (P36888 whole entry): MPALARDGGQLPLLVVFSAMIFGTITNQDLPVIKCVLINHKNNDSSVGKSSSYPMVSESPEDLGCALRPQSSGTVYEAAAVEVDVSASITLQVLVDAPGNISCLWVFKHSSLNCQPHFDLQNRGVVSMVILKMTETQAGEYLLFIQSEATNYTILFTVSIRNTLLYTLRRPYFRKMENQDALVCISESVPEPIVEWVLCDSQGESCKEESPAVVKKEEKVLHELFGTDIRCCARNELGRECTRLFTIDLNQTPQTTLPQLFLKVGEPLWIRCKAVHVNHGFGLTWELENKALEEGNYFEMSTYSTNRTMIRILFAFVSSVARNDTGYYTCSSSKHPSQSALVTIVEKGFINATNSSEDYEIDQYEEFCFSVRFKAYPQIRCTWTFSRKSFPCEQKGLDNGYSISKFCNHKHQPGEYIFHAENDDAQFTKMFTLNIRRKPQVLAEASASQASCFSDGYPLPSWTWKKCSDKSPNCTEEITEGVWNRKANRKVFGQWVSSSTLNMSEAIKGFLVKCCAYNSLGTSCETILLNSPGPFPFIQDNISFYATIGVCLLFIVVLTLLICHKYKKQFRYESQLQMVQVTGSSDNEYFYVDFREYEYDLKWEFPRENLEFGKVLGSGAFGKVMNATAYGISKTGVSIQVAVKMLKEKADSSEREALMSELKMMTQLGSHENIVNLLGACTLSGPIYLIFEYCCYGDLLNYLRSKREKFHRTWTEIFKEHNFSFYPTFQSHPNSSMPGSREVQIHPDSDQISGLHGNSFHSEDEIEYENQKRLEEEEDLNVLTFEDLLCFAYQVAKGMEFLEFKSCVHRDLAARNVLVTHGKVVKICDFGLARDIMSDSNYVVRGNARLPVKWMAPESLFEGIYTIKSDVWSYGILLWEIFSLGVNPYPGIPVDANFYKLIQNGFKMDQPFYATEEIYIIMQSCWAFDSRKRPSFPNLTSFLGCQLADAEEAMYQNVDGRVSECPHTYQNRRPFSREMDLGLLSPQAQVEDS

K562 [8] = assay: animal or person; details: Mus musculus, K562, read-out: TGI
K562 [9] = assay: animal or person; details: Mus musculus, K562, read-out: TGI; remark: listed apart in the source
[10] = molecular target: T1, Tyrosine-protein kinase ABL1; assay: Inhibition of ABL1 (unknown origin) relative to control; details: concentration not given here
[11] = molecular target: MAP kinase-interacting serine/threonine-protein kinase 1 (Homo sapiens) (UniProt Q9BUB5); assay: Inhibition of MNK1 (unknown origin) relative to control; details: concentration not given here
Sequence of MAP kinase-interacting serine/threonine-protein kinase 1 (Homo sapiens) (Q9BUB5 whole entry, looked up): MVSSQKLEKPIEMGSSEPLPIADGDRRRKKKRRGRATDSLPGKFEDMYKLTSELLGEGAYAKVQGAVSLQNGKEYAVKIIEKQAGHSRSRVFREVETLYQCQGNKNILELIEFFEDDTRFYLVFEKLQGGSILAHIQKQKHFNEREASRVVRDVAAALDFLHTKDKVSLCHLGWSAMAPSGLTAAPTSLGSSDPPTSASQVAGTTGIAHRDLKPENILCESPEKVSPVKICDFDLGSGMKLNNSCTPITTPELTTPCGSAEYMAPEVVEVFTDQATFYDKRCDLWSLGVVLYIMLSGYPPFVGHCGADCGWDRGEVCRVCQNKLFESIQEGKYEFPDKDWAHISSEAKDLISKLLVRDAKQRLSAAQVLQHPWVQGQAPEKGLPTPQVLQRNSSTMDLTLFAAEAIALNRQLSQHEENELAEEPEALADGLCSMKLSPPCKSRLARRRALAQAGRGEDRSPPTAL

[12] = molecular target: T3, Eukaryotic translation initiation factor 4E (Homo sapiens, UniProt P06730); assay: Inhibition of eIF4E phosphorylation in human HeLa cells; type: cell-based
T3 sequence (P06730 whole entry): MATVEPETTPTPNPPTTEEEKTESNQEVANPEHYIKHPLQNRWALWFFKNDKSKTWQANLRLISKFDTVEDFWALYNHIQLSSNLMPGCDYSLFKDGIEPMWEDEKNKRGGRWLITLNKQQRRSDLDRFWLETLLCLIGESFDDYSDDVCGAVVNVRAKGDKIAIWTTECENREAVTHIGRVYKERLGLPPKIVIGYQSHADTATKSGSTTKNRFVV

[13] = Drug exposure in mouse at 5 mg/kg,po; type: ADME, organism-based; set-up: dose 5 mg/kg, route po; details: in vivo
In short: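 Mice received a single oral dose of 5 mg kg⁻¹. Exposure was described by oral bioavailability F (%), Cmax (ng mL⁻¹) and AUC0−t (last) (ng h mL⁻¹).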

[14] = molecular target: T3, Eukaryotic translation initiation factor 4E; assay: Binding affinity to eIF4E (unknown origin) assessed as dissociation constant
[15] = Solubility of compound at pH 7.4; type: physicochemical; details: buffer

Sequence of MAP kinase-interacting serine/threonine-protein kinase 2 (Q9HBH9 whole entry): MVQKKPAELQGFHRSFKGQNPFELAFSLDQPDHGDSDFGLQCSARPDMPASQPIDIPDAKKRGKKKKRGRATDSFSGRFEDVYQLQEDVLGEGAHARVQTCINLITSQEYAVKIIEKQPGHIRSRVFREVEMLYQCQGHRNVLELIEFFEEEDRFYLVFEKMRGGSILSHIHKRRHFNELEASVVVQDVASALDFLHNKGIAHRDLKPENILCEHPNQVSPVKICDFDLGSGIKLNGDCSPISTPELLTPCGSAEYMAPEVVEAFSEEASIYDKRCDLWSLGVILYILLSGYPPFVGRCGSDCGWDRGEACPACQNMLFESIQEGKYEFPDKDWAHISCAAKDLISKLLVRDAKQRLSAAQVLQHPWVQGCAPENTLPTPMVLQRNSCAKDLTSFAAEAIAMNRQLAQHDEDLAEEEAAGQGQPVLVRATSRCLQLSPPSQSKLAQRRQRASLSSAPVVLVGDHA

`CN1CCN(C(=O)c2ccc(-c3ccc4ncc(-c5ccc(C#N)cc5)n4n3)cc2)CC1` showed an IC50 [1] of 30 nM.

Compound `CN1CCN(C(=O)c2ccc(-c3cn4c(-c5ccc(C(=O)NO)cc5)cnc4cn3)cc2)CC1` has an IC50 [1] of 30 nM.

In the case of `CC(=O)N1CCN(C(=O)c2ccc(-c3cn4c(-c5ccc(O)cc5)cnc4cn3)cc2)CC1`, the solubility [2] is reported as 144 µg/mL (≈ 326 µM).

Compound `CCN1CCN(Cc2ccc(NC(=O)COc3ccc(-c4cccnc4)cc3)cc2C(F)(F)F)CC1` has an IC50 [3] of over 10000 nM.

With `CCN1CCN(Cc2ccc(NC(=O)CNc3ccc(-c4cccnc4)cc3)cc2C(F)(F)F)CC1` the IC50 [3] was over 10000 nM.

Work on `CCN1CCN(Cc2ccc(NC(=O)CNc3ccc(-c4ccc(NC(=O)C5CC5)nc4)cc3)cc2C(F)(F)F)CC1` yielded a half-life [4] of 2.1 h, an IC50 [5] of under 24 nM and an IC50 [6] of under 24 nM. It also gave an IC50 [7] of under 24 nM.

Work on `N#Cc1ccc(-c2cnc3ccc(-c4ccc(C(=O)N5CCOCC5)cc4)cn23)cc1` [TINODASERTIB] yielded an inhibition in vivo at 25 mg/kg (K562 [8]) of 107% and an inhibition in vivo at 50 mg/kg (K562 [9]) of 110%.

`CN1CCN(Cc2ccc(NC(=O)CNc3ccc(-c4ccc(NC(=O)C5CC5)nc4)cc3F)cc2C(F)(F)F)CC1` gave an inhibition [10] of over 90%, an IC50 [5] of under 24 nM and an inhibition [11] of over 90%. For the same compound, the IC50 [12] was 280 nM, the IC50 [6] was under 24 nM and the IC50 [7] was under 24 nM.

Work on `CN1CCN(C(=O)c2ccc(-c3cn4c(-c5ccc(O)cc5)cnc4cn3)cc2)CC1` yielded a solubility [2] of 144 µg/mL (≈ 348 µM).

In the case of `CC(C)Oc1cc(-c2cncc(-c3cnn(C4COC4)c3)c2)ccc1C(N)=O`, the AUC [13] is reported as 2080 ng·h/mL, the inhibition [11] is reported as over 90% and the IC50 [12] is reported as 200 nM.

`O=C(c1ccc(-c2cn3c(-c4ccc(O)cc4)cnc3cn2)cc1)N1CCOCC1` gave a solubility [2] of 11.5 µg/mL (≈ 28.7 µM).

With `NC(=O)c1ncn([C@@H]2O[C@H](CO)[C@@H](O)[C@H]2O)n1` [RIBAVIRIN] the Kd [14] was 8400 nM.

Work on `CC(C)Oc1cc(-c2cccnc2)ccc1C(N)=O` yielded a solubility [15] of 45 µg/mL (≈ 176 µM).
